Results reported in ChEMBL document CHEMBL4368925, “Design, synthesis, and screening of novel ursolic acid derivatives as potential anti-cancer agents that target the HIF-1α pathway” (Bioorg Med Chem Lett, 2019).
Active and inactive are the calls of the source. No cut-off for these calls is given here.

Assays:
[1] = biological target: Hypoxia-inducible factor 1-alpha (Homo sapiens) (UniProt Q16665); assay: Inhibition of HIF1alpha protein level in human Hep3B cells after 12 hrs in hypoxic condition by Western blot analysis; format: cell-based
Procedure, shortened: (§1)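 HCT116, A549, Hep3B and HeLa cells incubated 12 h under normoxia or hypoxia with or without indicated compound concentrations; nuclear extracts probed for HIF-1α by Western blot, blot reprobed for topoisomerase-I as loading control.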

[2] = biological target: Hypoxia-inducible factor 1-alpha (Homo sapiens) (UniProt Q16665); assay: Inhibition of HIF1alpha transcriptional activity in human Hep3B cells after 24 hrs in hypoxic condition by HRE-dual luciferase reporter gene assay; format: cell-based
Procedure, shortened: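 Hep3B cells transiently co-transfected with pGL3-HRE-luciferase and pRL-CMV, after 24 h incubated under hypoxia with or without compound; luciferase activity measured after 24 h, ursolic acid as positive control; mean ± SD of three independent experiments.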

Hep 3B2 [3] = assay: Cytotoxicity against human Hep3B cells assessed as reduction in cell viability after 24 hrs in normoxic condition by MTT assay; format: cell-based
Procedure, shortened: (§2)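 Hep3B viability by MTT assay after 24 h compound treatment under normoxia; table values are means, n=3.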

[4] = biological target: Hypoxia-inducible factor 1-alpha (Homo sapiens) (UniProt Q16665); assay: Inhibition of HIF1alpha protein level in human HCT116 cells after 12 hrs in hypoxic condition by Western blot analysis; format: cell-based; procedure, shortened: as §1
[5] = biological target: Hypoxia-inducible factor 1-alpha (Homo sapiens) (UniProt Q16665); assay: Inhibition of HIF1alpha protein level in human A549 cells after 12 hrs in hypoxic condition by Western blot analysis; format: cell-based; procedure, shortened: as §1
[6] = biological target: Hypoxia-inducible factor 1-alpha (Homo sapiens) (UniProt Q16665); assay: Inhibition of HIF1alpha protein level in human HeLa cells after 12 hrs in hypoxic condition by Western blot analysis; format: cell-based; procedure, shortened: as §1
[7] = biological target: Hypoxia-inducible factor 1-alpha (Homo sapiens) (UniProt Q16665); assay: Inhibition of HIF1alpha protein level in human Hep3B cells at 10 uM after 12 hrs in hypoxic condition by DAPI-staining based confocal laser scanning microscopic analysis; format: cell-based
Procedure, shortened: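 Hep3B cells given 10 μM compound for 12 h under hypoxia, fixed, stained with anti-HIF-1α (1:100) and Alexa Fluor 488 goat anti-mouse IgG, nuclei counterstained with DAPI; imaged by fluorescence microscopy with 40× objective.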

[8] = biological target: Hypoxia-inducible factor 1-alpha (Homo sapiens) (UniProt Q16665); assay: Inhibition of HIF1alpha in human Hep3B cells at 10 uM preincubated with 26S proteosome inhibitor MG132 followed by compound addition and measured after 12 hrs in hypoxic condition by Western blot analysis; format: cell-based
Procedure, shortened: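 Proteasome inhibitor MG-132 (10 μM) added to Hep3B cells 30 min before compound (10 μM), then hypoxia for 12 h; nuclear HIF-1α detected by Western blot.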

[9] = biological target: T1, 26S proteasome (Homo sapiens) (UniProt Q99460+P49721+P20618+P28074+P28062+P28065+P28072+O00487+P25786+P25787+P25788+P25789+P28066+P60900+O14818+Q8TAA3+P40306+A5LHX3+P49720+P28070+Q99436+Q16186+P35998+P62191+P43686+P62333+P17980+P62195+Q13200+O43242+O00232+O00231+Q15008+P51665+Q9UNM6+P55036+P48556+P60896); assay: Inhibition of 26S proteosome in human Hep3B cells grown under in hypoxic condition for 4 hrs assessed as downregulation of HIF1alpha level at 10 uM added together with cycloheximide and measured after up 45 mins post dose by Western blot analysis; format: cell-based
Procedure, shortened: (§3)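 Hep3B cells kept under normoxia or hypoxia for 4 h, then cycloheximide (10 μM) and compound (10 μM) added to the medium; HIF-1α level detected by Western blot at 0, 15, 30 or 45 min after cycloheximide.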

[10] = biological target: T1, 26S proteasome (Homo sapiens); assay: Inhibition of 26S proteosome in human Hep3B cells grown under in normoxic condition for 4 hrs assessed as downregulation of HIF1alpha level at 10 uM added together with cycloheximide and measured after up 45 mins post dose by Western blot analysis; format: cell-based; procedure, shortened: as §3
Hep 3B2 [11] = assay: Downregulation of HIF1alpha mRNA expression in human Hep3B cells up to 10 uM after 12 hrs in hypoxic condition by RT-PCR analysis; format: functional, cell-based
Procedure, shortened: (§4)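 Hep3B cells held under normoxia or hypoxia for 12 h with or without indicated compound concentrations; RNA isolated, reverse-transcribed and analysed by RT-PCR for HIF-1α and VEGF, GAPDH as loading control; mean ± SD of three independent experiments.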

Hep 3B2 [12] = assay: Downregulation of HIF1alpha mRNA expression in human Hep3B cells up to 10 uM after 12 hrs in normoxic condition by RT-PCR analysis; format: functional, cell-based; procedure, shortened: as §4
[13] = biological target: Hypoxia-inducible factor 1-alpha (Homo sapiens) (UniProt Q16665); assay: Inhibition of HIFalpha in human Hep3B cells assessed as downregulation of VEGF mRNA expression up to 10 uM after 12 hrs in hypoxic condition by RT-PCR analysis; format: cell-based; procedure, shortened: as §4
[14] = biological target: Hypoxia-inducible factor 1-alpha (Homo sapiens) (UniProt Q16665); assay: Inhibition of HIF1alpha protein level in human Hep3B cells after 12 hrs in normoxic condition by Western blot analysis; format: cell-based; procedure, shortened: as §1
[15] = biological target: Hypoxia-inducible factor 1-alpha (Homo sapiens) (UniProt Q16665); assay: Inhibition of HIF1alpha protein level in human HCT116 cells after 12 hrs in normoxic condition by Western blot analysis; format: cell-based; procedure, shortened: as §1
[16] = biological target: Hypoxia-inducible factor 1-alpha (Homo sapiens) (UniProt Q16665); assay: Inhibition of HIF1alpha protein level in human A549 cells after 12 hrs in normoxic condition by Western blot analysis; format: cell-based; procedure, shortened: as §1
[17] = biological target: Hypoxia-inducible factor 1-alpha (Homo sapiens) (UniProt Q16665); assay: Inhibition of HIF1alpha protein level in human HeLa cells after 12 hrs in normoxic condition by Western blot analysis; format: cell-based; procedure, shortened: as §1
Hep 3B2 [18] = assay: Effect on TOP1 protein level in human Hep3B cells after 12 hrs in hypoxic condition by Western blot analysis; format: functional, cell-based; procedure, shortened: as §1
Hep 3B2 [19] = assay: Cytotoxicity against human Hep3B cells assessed as reduction in cell viability up to 30 uM after 24 hrs in normoxic condition by MTT assay; format: cell-based; conditions: hep 3b2, 24 h; procedure, shortened: as §2
Hep 3B2 [20] = assay: Antiproliferative activity against human Hep3B cells assessed as reduction in EdU incorporation at 10 uM after 12 hrs in hypoxic condition by DAPI staining based inverted fluorescence microscopic method; format: functional, cell-based
Procedure, shortened: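 Hep3B cells incubated 12 h with or without compound at 10 μM; EdU-labelled replicating cells examined by fluorescence microscopy, DNA counterstained with DAPI; percentage of EdU-positive cells compared with vehicle-treated cells.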

Hep 3B2 [21] = assay: Anticlonogenic activity against human Hep3B cells after 10 days by crystal violet staining based assay; format: functional, cell-based
Procedure, shortened: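 Hep3B cells exposed to compound at 0, 1, 3 and 10 μM for 12 h, then medium replaced with fresh medium and cells grown 10 d; colony formation imaged.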

HCT-116 = assay: Effect on TOP1 protein level in human HCT116 cells after 12 hrs in hypoxic condition by Western blot analysis; format: functional, cell-based; procedure, shortened: as §1
A549 = assay: Effect on TOP1 protein level in human A549 cells after 12 hrs in hypoxic condition by Western blot analysis; format: functional, cell-based; procedure, shortened: as §1
HeLa = assay: Effect on TOP1 protein level in human HeLa cells after 12 hrs in hypoxic condition by Western blot analysis; format: functional, cell-based; procedure, shortened: as §1

Chain of Hypoxia-inducible factor 1-alpha (Homo sapiens) (Q16665 whole entry, looked up): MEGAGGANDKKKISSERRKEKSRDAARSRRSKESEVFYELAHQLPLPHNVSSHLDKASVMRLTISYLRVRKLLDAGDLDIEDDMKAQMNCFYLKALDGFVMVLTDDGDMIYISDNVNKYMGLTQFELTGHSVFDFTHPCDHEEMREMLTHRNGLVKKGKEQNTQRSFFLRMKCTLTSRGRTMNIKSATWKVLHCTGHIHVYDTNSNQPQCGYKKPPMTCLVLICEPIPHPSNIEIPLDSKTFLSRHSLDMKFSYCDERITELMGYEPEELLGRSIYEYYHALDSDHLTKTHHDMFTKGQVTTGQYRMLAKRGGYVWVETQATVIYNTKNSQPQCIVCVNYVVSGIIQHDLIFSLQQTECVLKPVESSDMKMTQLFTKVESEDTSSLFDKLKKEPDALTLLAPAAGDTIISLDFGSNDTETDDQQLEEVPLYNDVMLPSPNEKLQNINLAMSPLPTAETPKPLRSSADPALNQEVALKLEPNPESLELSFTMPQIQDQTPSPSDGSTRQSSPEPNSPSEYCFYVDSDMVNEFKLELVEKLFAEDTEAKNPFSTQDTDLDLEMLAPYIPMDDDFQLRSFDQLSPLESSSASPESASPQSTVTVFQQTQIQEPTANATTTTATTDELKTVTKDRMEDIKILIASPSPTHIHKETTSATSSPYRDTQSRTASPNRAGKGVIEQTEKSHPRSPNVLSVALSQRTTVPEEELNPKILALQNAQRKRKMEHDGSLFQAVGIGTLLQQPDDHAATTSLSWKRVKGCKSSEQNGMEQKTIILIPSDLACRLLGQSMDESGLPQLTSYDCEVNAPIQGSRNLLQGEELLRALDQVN

C[C@H]1[C@H](C)CC[C@]2(C(=O)O)CC[C@]3(C)C(=CC[C@@H]4[C@@]5(C)CC(=C\c6ccc(Cl)cc6)/C(=N\NC(=N)N)C(C)(C)[C@@H]5CC[C@]43C)[C@H]12
inhibition [1]: Dose-dependent effect
inhibition [2]: Dose-dependent effect
IC50 (Hep 3B2 [3]): > 100 µM
inhibition [4]: Dose-dependent effect
inhibition [5]: Dose-dependent effect
inhibition [6]: Dose-dependent effect
inhibition [7]: Active
inhibition [8]: Active
inhibition [9]: inactive
inhibition [10]: inactive
Activity (Hep 3B2 [11]): inactive
Activity (Hep 3B2 [12]): inactive
inhibition [13]: Active
inhibition [14]: inactive
inhibition [15]: inactive
inhibition [16]: inactive
inhibition [17]: inactive
Activity (Hep 3B2 [18]): inactive
Activity (Hep 3B2 [19]): Non-Toxic
Activity (Hep 3B2 [20]): Active
Activity (Hep 3B2 [21]): Dose-dependent effect
Activity (HCT-116): inactive
Activity (A549): inactive
Activity (HeLa): inactive
